In ChEMBL document CHEMBL1914314, “Acidic triazoles as soluble guanylate cyclase stimulators” (Bioorg Med Chem Lett, 2011):

What was measured:
[1] = Intrinsic clearance in human liver microsomes assessed per mg of protein; format: ADME, Microsome
Summary of the method: (§1)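 Intrinsic metabolic clearance in liver microsomes, expressed as µL/min/mg protein.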

[2] = Octanol-buffer partition coefficient, log D of the compound at pH 7.4; format: physicochemical
Summary of the method: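 LogD measured by partition between octanol and pH 7.4 buffer.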

[3] = molecular target: T1, CYP1A2 (Homo sapiens, UniProt P05177); experiment: Inhibition of CYP1A2 at 3 uM; format: ADME
T1 sequence (P05177 whole entry): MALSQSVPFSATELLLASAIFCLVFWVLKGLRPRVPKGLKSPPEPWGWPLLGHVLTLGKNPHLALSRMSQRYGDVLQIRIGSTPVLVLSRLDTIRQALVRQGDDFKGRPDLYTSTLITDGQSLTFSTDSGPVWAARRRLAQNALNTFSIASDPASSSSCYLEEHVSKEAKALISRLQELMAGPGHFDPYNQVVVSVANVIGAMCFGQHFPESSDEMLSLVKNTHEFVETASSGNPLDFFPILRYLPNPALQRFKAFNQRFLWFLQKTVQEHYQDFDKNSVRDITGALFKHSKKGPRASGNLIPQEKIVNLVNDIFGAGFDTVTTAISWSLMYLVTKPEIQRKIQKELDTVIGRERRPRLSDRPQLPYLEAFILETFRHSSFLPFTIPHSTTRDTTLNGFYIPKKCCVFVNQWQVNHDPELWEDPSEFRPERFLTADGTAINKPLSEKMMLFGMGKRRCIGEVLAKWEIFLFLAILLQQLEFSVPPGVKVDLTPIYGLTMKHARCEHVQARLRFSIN

[4] = molecular target: T2, Soluble guanylate cyclase (Homo sapiens) (UniProt Q02153+O75343+P33402+Q02108); experiment: Activation of human soluble guanylate cyclase assessed as production of cGMP in presence of nitric oxide donor, SIN-1 by FP assay; format: protein-complex assay
Summary of the method: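 Purified human sGC with the NO donor SIN-1 present. Enzyme converts GTP to cGMP, and the cGMP binds a cGMP-specific antibody included in the reactions. Read-out is fluorescence polarization.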

[5] = Apparent permeability from apical to basolateral side in dog RRCK cells; format: ADME, cell-based, Canis lupus familiaris, MDCKII-LE; conditions: MDCK
Summary of the method: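 Passive permeability measured in RRCK cells as Papp A→B, in units of 10^-6 cm/s.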

[6] = molecular target: T2, Soluble guanylate cyclase (Homo sapiens); experiment: Activation of human soluble guanylate cyclase assessed as production of cGMP in presence of nitric oxide donor, SIN-1 by LC-MS enzyme assay; format: protein-complex assay
[7] = Half life in rat at 2 mg/kg, iv; format: ADME, organism-based; parameters: dose 2 mg/kg, route intravenous; conditions: in vivo
Summary of the method: (§2)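 Rats dosed iv at 2 mg/kg. Clearance, volume of distribution at steady state and half-life derived after iv dosing.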

[8] = Activation of soluble guanylate cyclase in Sprague-Dawley rat thoracic aorta rings assessed as […] in presence of nitric oxide donor, DETA-NO; format: tissue-based
[9] = Clearance in rat at 2 mg/kg, iv; format: ADME, organism-based; parameters: dose 2 mg/kg, route intravenous; conditions: in vivo; summary of the method: as §2
[10] = Oral bioavailability in rat at 2 mg/kg; format: ADME, organism-based; conditions: in vivo
Summary of the method: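 Rats dosed orally at 2 mg/kg. Bioavailability determined after oral dosing, with a 2 mg/kg iv arm for reference.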

[11] = Volume of distribution at steady state in rat at 2 mg/kg, iv; format: ADME, organism-based; parameters: dose 2 mg/kg, route intravenous; conditions: in vivo, read-out: Vdss; summary of the method: as §2
[12] = Activation of soluble guanylate cyclase in Sprague-Dawley rat thoracic aorta rings assessed as inhibition of noradrenaline-evoked vasoconstriction in presence of nitric oxide donor, DETA-NO
[13] = Apparent permeability of the compound by PAMPA assay; format: ADME
Summary of the method: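 Passive permeability from a PAMPA screen, as Papp in units of 10^-6 cm/s.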

[14] = molecular target: Voltage-gated inwardly rectifying potassium channel KCNH2 (Homo sapiens, UniProt Q12809); experiment: Inhibition of human ERG
Chain of Voltage-gated inwardly rectifying potassium channel KCNH2 (Q12809 whole entry): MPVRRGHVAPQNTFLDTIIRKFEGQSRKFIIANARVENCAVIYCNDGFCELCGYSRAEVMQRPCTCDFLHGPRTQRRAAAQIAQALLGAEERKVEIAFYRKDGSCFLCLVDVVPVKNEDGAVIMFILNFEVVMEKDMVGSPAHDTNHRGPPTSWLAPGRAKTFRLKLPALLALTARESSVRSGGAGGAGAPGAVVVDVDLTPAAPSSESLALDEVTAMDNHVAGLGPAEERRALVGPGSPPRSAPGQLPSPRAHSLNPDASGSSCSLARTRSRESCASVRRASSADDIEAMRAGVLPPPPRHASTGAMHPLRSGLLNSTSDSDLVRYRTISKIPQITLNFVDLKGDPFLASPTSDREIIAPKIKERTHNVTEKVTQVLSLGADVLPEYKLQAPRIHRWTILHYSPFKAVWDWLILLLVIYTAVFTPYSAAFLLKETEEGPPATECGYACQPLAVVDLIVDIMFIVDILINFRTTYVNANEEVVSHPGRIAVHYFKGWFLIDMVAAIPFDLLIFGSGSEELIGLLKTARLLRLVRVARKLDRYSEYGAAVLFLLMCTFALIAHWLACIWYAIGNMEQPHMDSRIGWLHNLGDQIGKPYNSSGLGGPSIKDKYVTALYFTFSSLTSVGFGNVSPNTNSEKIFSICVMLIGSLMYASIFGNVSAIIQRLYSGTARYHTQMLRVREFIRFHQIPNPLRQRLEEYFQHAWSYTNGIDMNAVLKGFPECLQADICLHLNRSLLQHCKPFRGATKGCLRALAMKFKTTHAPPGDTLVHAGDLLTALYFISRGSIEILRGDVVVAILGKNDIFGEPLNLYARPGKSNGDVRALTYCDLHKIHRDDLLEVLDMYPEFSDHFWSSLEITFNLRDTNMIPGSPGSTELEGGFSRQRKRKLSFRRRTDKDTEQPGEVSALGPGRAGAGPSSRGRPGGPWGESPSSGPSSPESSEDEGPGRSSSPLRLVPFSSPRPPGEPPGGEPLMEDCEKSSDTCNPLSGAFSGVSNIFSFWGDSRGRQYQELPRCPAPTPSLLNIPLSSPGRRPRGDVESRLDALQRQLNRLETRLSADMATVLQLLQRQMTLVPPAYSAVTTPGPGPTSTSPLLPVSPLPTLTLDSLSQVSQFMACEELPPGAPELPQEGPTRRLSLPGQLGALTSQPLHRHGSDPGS

[15] = Intrinsic clearance in rat liver microsomes assessed per mg of protein; format: ADME, Microsome; summary of the method: as §1

Compound | microsomal CLint [1] [µL/min/mg] | logD [2] | inhibition at 3 µM [3] [%] | EC20 [4] [nM] | Papp A→B [5] [×10⁻⁶ cm/s] | EC10 [6] [nM] | half-life [7] [h] | IC50 [8] [nM] | clearance [9] [mL/min/kg] | bioavailability [10] [%] | Vd [11] [L/kg] | IC50 [12] [nM] | Papp [13] [×10⁻⁶ cm/s] | INH [14] [µM] | microsomal CLint [15] [µL/min/mg]
Cc1ncc(Cc2nc(-c3nc(C(F)(F)F)n[nH]3)n3cccc(F)c23)cn1 | < 8 | 2 | 15 | 73 | 23 | – | – | – | – | – | – | – | – | – | –
Fc1ccccc1Cc1nc(-c2nc(C(F)F)n[nH]2)n2ccccc12 | 62 | 3.8 | 49 | – | 0.2 | 507 | – | – | – | – | – | – | – | – | –
Fc1ccccc1Cc1nc(-c2nc(C(F)(F)F)n[nH]2)c2ccccn12 | 20 | 3.9 | 66 | 1070 | 17 | 658 | – | – | – | – | – | – | – | – | –
Fc1ccccc1Cn1nc(-c2nc(C(F)(F)F)n[nH]2)c2cccnc21 | < 11 | 3.2 | 20 | 22 | 20 | 60 | 4.7 | 33 | 8 | 66 | 3.1 | – | – | – | –
Fc1ccccc1Cc1nc(-c2ncn[nH]2)n2ccccc12 | 175 | 3.3 | 39 | – | 8 | 2800 | – | – | – | – | – | – | – | – | –
Fc1ccccc1Cc1nc(-c2nc(C(F)(F)F)n[nH]2)n2ccccc12 | 72 | 3.8 | 57 | 281 | 6 | 470 | – | – | – | – | – | 40 | – | – | –
CS(=O)(=O)c1n[nH]c(-c2nc(Cc3ccccc3F)c3ccccn23)n1 | 14 | 1.2 | 3 | – | – | 1340 | – | – | – | – | – | – | – | – | –
Cc1ncc(Cn2nc(-c3nc(C(F)(F)F)n[nH]3)c3cccnc32)cn1 | < 7 | – | < 5 | 58 | – | – | – | – | – | – | – | – | 27 | – | –
Fc1ccccc1Cc1nc(-c2nc(Cc3ccccc3)n[nH]2)n2ccccc12 | – | – | 29 | 554 | 0.5 | 840 | – | – | – | – | – | – | – | – | –
FC(F)(F)c1n[nH]c(-c2nc(Cc3cncnc3)c3ccccn23)n1 | < 7 | 1.8 | 82 | 80 | 19 | 210 | 4.1 | – | 9.9 | 61 | 3.7 | 60 | – | > 10 | < 16
Cc1n[nH]c(-c2nc(Cc3ccccc3F)c3ccccn23)n1 | 124 | 3.3 | 23 | – | 1 | 393 | – | – | – | – | – | – | – | – | –
Fc1ccccc1Cc1nc(-c2nc(C(F)(F)F)n[nH]2)c2cccnn12 | – | – | – | – | – | 224 | – | – | – | – | – | – | – | – | –
Fc1ccccc1Cc1nc(-c2nc(C(F)(F)C(F)(F)F)n[nH]2)n2ccccc12 | 92 | 4.2 | 31 | – | 3 | 1170 | – | – | – | – | – | – | – | – | –
Fc1ccccc1Cc1nc(-c2nc(C(F)(F)F)n[nH]2)n2cccnc12 | 17 | 2.5 | 17 | 221 | 28 | 724 | – | – | – | – | – | – | – | – | –
Nc1nc(-c2nn(Cc3ccccc3F)c3ncccc23)nc(N)c1N1CCOCC1 | – | 3.1 | – | 11 | – | 44 | – | – | – | – | – | 11 | – | – | –
OCc1ccc(-c2nn(Cc3ccccc3)c3ccccc23)o1 | 212 | 3.7 | 69 | – | 6 | 3360 | – | – | – | – | – | – | – | – | –
Cc1ncc(Cc2nc(-c3nc(C(F)(F)F)n[nH]3)n3ccccc23)cn1 | < 8 | 2.1 | 5 | 245 | 27 | 366 | – | – | – | – | – | – | – | – | –
NC(=O)c1n[nH]c(-c2nc(Cc3ccccc3F)c3ccccn23)n1 | < 8 | 2.8 | 16 | – | 13 | 2810 | – | – | – | – | – | – | – | – | –
